# Laboratory results taken from ChEMBL document CHEMBL2157866, “Virtual screening and computational optimization for the discovery of covalent prolyl oligopeptidase inhibitors with activity in human cells” (J Med Chem, 2012).
# Test system: not listed separately
# Experiment: Half life in human liver microsomes at 1 uM after 30 mins by LC-MSD method
# Assay type: ADME, Microsome
# Conditions: not given
# How it was run: (§1)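 Test compound at 1 μM in 0.1 M KH2PO4 pH 7.4 with liver microsomes (0.5618 mg/mL) at 37 °C. Reaction started with NADPH. Aliquots taken at 0, 10, 20 and 30 min and quenched into equal-volume acetonitrile. Samples centrifuged at 9000g, 4 °C, and supernatants analysed by LC-MSD.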
row,half-life at 1 µM [min],SMILES
1,98,O=C(c1cccc2c1C(=O)N(Cc1ccccc1)C2)N1CCCC1
2,16,O=C(NCc1ccccc1)c1ccccc1C(=O)N1CCCCC1
3,111,N#C[C@@H]1CCCN1C(=O)c1cccc2c1C(=O)N(Cc1ccccc1)C2

# More lines, now with the values behind:
row,SMILES,half-life at 1 µM [min]
1,N#C[C@@H]1CCCN1C(=O)c1ccccc1C(=O)NCc1ccccc1,31
2,N#C[C@@H]1CS[C@H]2C[C@@H](NC(=O)OCc3ccccc3)C(=O)N12,134
3,O=C(NCc1ccccc1)c1ccccc1C(=O)N1CCCC1,55

# Test system: not listed separately
# Experiment: Intrinsic clearance in rat liver microsomes at 1 uM after 30 mins by LC-MSD method
# Assay type: ADME, Microsome
# Conditions: read-out: CLH
# How it was run: as §1
row,microsomal CLint at 1 µM [µL/min/mg],SMILES
1,62,O=C(c1cccc2c1C(=O)N(Cc1ccccc1)C2)N1CCCC1
2,311,O=C(NCc1ccccc1)c1ccccc1C(=O)N1CCCCC1
3,39,N#C[C@@H]1CCCN1C(=O)c1cccc2c1C(=O)N(Cc1ccccc1)C2

# The remaining lines, values behind:
row,SMILES,microsomal CLint at 1 µM [µL/min/mg]
1,N#C[C@@H]1CCCN1C(=O)c1ccccc1C(=O)NCc1ccccc1,37
2,O=C(NCc1ccccc1)c1ccccc1C(=O)N1CCCC1,83

# Test system: not listed separately
# Experiment: Intrinsic clearance in human liver microsomes at 1 uM after 30 mins by LC-MSD method
# Assay type: ADME, Microsome
# Conditions: read-out: CLH
# How it was run: as §1
row,microsomal CLint at 1 µM [µL/min/mg],SMILES
1,14,O=C(c1cccc2c1C(=O)N(Cc1ccccc1)C2)N1CCCC1
2,89,O=C(NCc1ccccc1)c1ccccc1C(=O)N1CCCCC1
3,13,N#C[C@@H]1CCCN1C(=O)c1cccc2c1C(=O)N(Cc1ccccc1)C2

# The next lines start with the compound.
row,SMILES,microsomal CLint at 1 µM [µL/min/mg]
1,N#C[C@@H]1CCCN1C(=O)c1ccccc1C(=O)NCc1ccccc1,44
2,N#C[C@@H]1CS[C@H]2C[C@@H](NC(=O)OCc3ccccc3)C(=O)N12,10
3,O=C(NCc1ccccc1)c1ccccc1C(=O)N1CCCC1,25

# Test system: not listed separately
# Experiment: Half life in rat liver microsomes at 1 uM after 30 mins by LC-MSD method
# Assay type: ADME, Microsome
# Conditions: not given
# How it was run: as §1
row,half-life at 1 µM [min],SMILES
1,23,O=C(c1cccc2c1C(=O)N(Cc1ccccc1)C2)N1CCCC1
2,4,O=C(NCc1ccccc1)c1ccccc1C(=O)N1CCCCC1
3,35,N#C[C@@H]1CCCN1C(=O)c1cccc2c1C(=O)N(Cc1ccccc1)C2

# Second part, the compound before the results:
row,SMILES,half-life at 1 µM [min]
1,N#C[C@@H]1CCCN1C(=O)c1ccccc1C(=O)NCc1ccccc1,38
2,O=C(NCc1ccccc1)c1ccccc1C(=O)N1CCCC1,17

# Target: T1, Prolyl endopeptidase FAP (Homo sapiens, UniProt Q12884)
# T1 sequence (Q12884 whole entry): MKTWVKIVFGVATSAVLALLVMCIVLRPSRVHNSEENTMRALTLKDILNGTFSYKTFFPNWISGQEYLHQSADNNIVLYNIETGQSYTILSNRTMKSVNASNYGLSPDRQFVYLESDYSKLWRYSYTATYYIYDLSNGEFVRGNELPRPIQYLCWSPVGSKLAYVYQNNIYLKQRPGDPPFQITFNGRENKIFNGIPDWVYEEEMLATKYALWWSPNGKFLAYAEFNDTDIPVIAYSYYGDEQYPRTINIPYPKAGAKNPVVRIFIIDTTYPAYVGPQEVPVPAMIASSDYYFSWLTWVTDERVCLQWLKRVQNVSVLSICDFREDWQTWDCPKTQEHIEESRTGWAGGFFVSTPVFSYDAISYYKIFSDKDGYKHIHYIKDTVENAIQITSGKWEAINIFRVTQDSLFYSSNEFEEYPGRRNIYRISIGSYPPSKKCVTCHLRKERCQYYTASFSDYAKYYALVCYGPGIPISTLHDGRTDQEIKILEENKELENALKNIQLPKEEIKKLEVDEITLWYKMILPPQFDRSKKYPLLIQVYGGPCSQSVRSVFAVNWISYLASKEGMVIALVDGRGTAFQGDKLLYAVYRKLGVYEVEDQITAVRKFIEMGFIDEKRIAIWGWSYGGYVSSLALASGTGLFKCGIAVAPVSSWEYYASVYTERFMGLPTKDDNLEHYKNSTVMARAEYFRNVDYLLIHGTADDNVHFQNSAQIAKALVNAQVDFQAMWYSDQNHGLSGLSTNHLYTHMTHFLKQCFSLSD
# Experiment: Inhibition at human recombinant FAPalpha
# Conditions: not given
# How it was run: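 Recombinant human FAPα diluted in PBS with 1 mg/mL BSA. Setup as for cell extracts: inhibitor preincubated 5–10 min at room temperature, then Z-Gly-Pro-AMC at 10 μM final. AMC fluorescence (ex/em 360/460 nm) recorded for 30 min at 37 °C.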
row,IC50 [µM],SMILES
1,> 100,O=C(c1cccc2c1C(=O)N(Cc1ccccc1)C2)N1CCCC1
2,> 100,N#C[C@@H]1CCCN1C(=O)c1ccccc1C(=O)NCc1ccccc1
3,> 100,N#C[C@@H]1CCCN1C(=O)c1cccc2c1C(=O)N(Cc1ccccc1)C2
